Results: ChEMBL document CHEMBL1137018 (Antimicrob Agents Chemother, 2007)

How the values were obtained:
[1] = Tmax in human at 400 mg, po bid from day 11 to day 20 pretreated with placebo from day 1 to day 3 followed by washout from day 4 to day 10 followed by 400 mg, po of drug coadministered with placebo from day 21 to day 30; format: ADME, organism-based; details: in vivo
How it was run: (§1)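 Blood (7 ml) drawn on days 20 and 30 at 0.5–12 h postdose, centrifuged at 1,700 x g about 10 min at about 4°C, plasma stored at about –20°C. Validated LC/MS/MS assay; noncompartmental analysis, with Cmax and Tmax read directly from concentration-time data.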

[2] = AUC (0 to 12 hrs) in human at 100 mg, po bid from day 11 to day 20 pretreated with voriconazole 400 mg, po bid on day 1 and 200 mg, po bid on day 2 and 3 followed by washout from day 4 to day 10; format: ADME, organism-based; set-up: dose 100 mg, time < 12 hr, route oral; details: plasma; how it was run: as §1
[3] = Tmax in human at 400 mg, po bid from day 11 to day 20 pretreated with voriconazole 400 mg, po bid on day 1 and 200 mg, po bid on day 2 and 3 followed by washout from day 4 to day 10 followed by 400 mg, po of drug coadministered with voriconazole 200 mg, po from day 21 to day 30; format: ADME, organism-based; details: in vivo; how it was run: as §1
[4] = AUC (0 to 12 hrs) in human at 400 mg, po bid from day 11 to day 20 pretreated with placebo from day 1 to day 3 followed by washout from day 4 to day 10; format: ADME, organism-based; set-up: dose 400 mg, time < 12 hr, route oral; details: plasma; how it was run: as §1
[5] = AUC (0 to 12 hrs) in human at 100 mg, po bid from day 11 to day 20 pretreated with voriconazole 400 mg, po bid on day 1 and 200 mg, po bid on day 2 and 3 followed by washout from day 4 to day 10 followed by 100 mg, po of drug coadministered with voriconazole 200 mg, po from day 21 to day 30; format: ADME, organism-based; set-up: dose 100 mg, time < 12 hr, route oral; details: plasma; how it was run: as §1
[6] = Tmax in human at 100 mg, po bid from day 11 to day 20 pretreated with voriconazole 400 mg, po bid on day 1 and 200 mg, po bid on day 2 and 3 followed by washout from day 4 to day 10; format: ADME, organism-based; details: in vivo; how it was run: as §1
[7] = AUC (0 to 12 hrs) in human at 400 mg, po bid from day 11 to day 20 pretreated with voriconazole 400 mg, po bid on day 1 and 200 mg, po bid on day 2 and 3 followed by washout from day 4 to day 10 followed by 400 mg, po of drug coadministered with voriconazole 200 mg, po from day 21 to day 30; format: ADME, organism-based; set-up: time < 12 hr, dose 400 mg, route oral; details: plasma; how it was run: as §1
[8] = AUC (0 to 12 hrs) in human at 400 mg, po bid from day 11 to day 20 pretreated with voriconazole 400 mg, po bid on day 1 and 200 mg, po bid on day 2 and 3 followed by washout from day 4 to day 10; format: ADME, organism-based; set-up: dose 400 mg, time < 12 hr, route oral; details: plasma; how it was run: as §1
[9] = Cmax in human at 400 mg, po bid from day 11 to day 20 pretreated with voriconazole 400 mg, po bid on day 1 and 200 mg, po bid on day 2 and 3 followed by washout from day 4 to day 10; format: ADME, organism-based; set-up: dose 400 mg, route oral; details: in vivo; how it was run: as §1
[10] = AUC (0 to 12 hrs) in human at 400 mg, po bid from day 11 to day 20 pretreated with placebo from day 1 to day 3 followed by washout from day 4 to day 10 followed by 400 mg, po of drug coadministered with placebo from day 21 to day 30; format: ADME, organism-based; set-up: dose 400 mg, time < 12 hr, route oral; details: plasma; how it was run: as §1
[11] = Tmax in human at 400 mg, po bid from day 11 to day 20 pretreated with placebo from day 1 to day 3 followed by washout from day 4 to day 10; format: ADME, organism-based; details: in vivo; how it was run: as §1
[12] = Cmax in human at 100 mg, po bid from day 11 to day 20 pretreated with voriconazole 400 mg, po bid on day 1 and 200 mg, po bid on day 2 and 3 followed by washout from day 4 to day 10; format: ADME, organism-based; set-up: dose 100 mg, route oral; details: in vivo; how it was run: as §1
[13] = Cmax in human at 400 mg, po bid from day 11 to day 20 pretreated with placebo from day 1 to day 3 followed by washout from day 4 to day 10; format: ADME, organism-based; set-up: dose 400 mg, route oral; details: in vivo; how it was run: as §1
[14] = Tmax in human at 100 mg, po bid from day 11 to day 20 pretreated with voriconazole 400 mg, po bid on day 1 and 200 mg, po bid on day 2 and 3 followed by washout from day 4 to day 10 followed by 100 mg, po of drug coadministered with voriconazole 200 mg, po from day 21 to day 30; format: ADME, organism-based; details: in vivo
[15] = Cmax in human at 100 mg, po bid from day 11 to day 20 pretreated with voriconazole 400 mg, po bid on day 1 and 200 mg, po bid on day 2 and 3 followed by washout from day 4 to day 10 followed by 100 mg, po of drug coadministered with voriconazole 200 mg, po from day 21 to day 30; format: ADME, organism-based; set-up: dose 100 mg, route oral; details: in vivo; how it was run: as §1
[16] = Cmax in human at 400 mg, po bid from day 11 to day 20 pretreated with voriconazole 400 mg, po bid on day 1 and 200 mg, po bid on day 2 and 3 followed by washout from day 4 to day 10 followed by 400 mg, po of drug coadministered with voriconazole 200 mg, po from day 21 to day 30; format: ADME, organism-based; set-up: dose 400 mg, route oral; details: in vivo; how it was run: as §1
[17] = Tmax in human at 400 mg, po bid from day 11 to day 20 pretreated with voriconazole 400 mg, po bid on day 1 and 200 mg, po bid on day 2 and 3 followed by washout from day 4 to day 10; format: ADME, organism-based; details: in vivo; how it was run: as §1
[18] = Cmax in human at 400 mg, po bid from day 11 to day 20 pretreated with placebo from day 1 to day 3 followed by washout from day 4 to day 10 followed by 400 mg, po of drug coadministered with placebo from day 21 to day 30; format: ADME, organism-based; set-up: dose 400 mg, route oral; details: in vivo; how it was run: as §1
Homo sapiens [19] = experiment: Toxicity in human assessed as mortality at 400 mg, po bid on day 1 and 200 mg, po bid on day 2 and 3 followed by 7 days of washout period then treated with ritonavir 400 mg, po for 10 days followed by 200 mg, po of drug coadministered with ritonavir 400 mg, po till day 30; format: organism-based; details: in vivo
How it was run: (§2)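 Healthy male subjects were followed for adverse events throughout dosing. Vital signs and 12-lead ECGs were recorded predose and 1, 3 and 8 h after the morning voriconazole dose on days 1, 3, 11, 15, 20, 21, 25 and 30. The baseline was the mean of triplicate day-1 predose ECGs. Safety data were summarized descriptively.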

[20] = AUC (0 to 12 hrs) in human at 400 mg, po bid on day 1 and 200 mg, po bid on day 2 and 3 measured after 3 days; format: ADME, organism-based; set-up: dose 400 mg, time < 12 hr, route oral; details: plasma
How it was run: (§3)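 Healthy male volunteers. […] Plasma was sampled on days 3 and 30 at 0.5–12 h postdose. Samples were solid-phase extracted and assayed by LC/MS/MS (range 10 to 2,500 ng/ml). Cmax and Tmax were read directly from the data; AUC0-12 was noncompartmental.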

[21] = Tmax in human at 400 mg, po bid on day 1 and 200 mg, po bid on day 2 and 3 followed by 7 days of washout period then treated with ritonavir 100 mg, po for 10 days followed by 200 mg, po of drug coadministered with 100 mg, po ritonavir till day 30; format: ADME, organism-based; details: in vivo; how it was run: as §3
[22] = AUC (0 to 12 hrs) in human at 400 mg, po bid on day 1 and 200 mg, po bid on day 2 and 3 followed by 7 days of washout period then treated with ritonavir 100 mg, po for 10 days followed by 200 mg, po of drug coadministered with 100 mg, po ritonavir till day 30; format: ADME, organism-based; set-up: time < 12 hr, dose 400 mg, route oral; details: plasma; how it was run: as §3
[23] = Cmax in human at 400 mg, po bid on day 1 and 200 mg, po bid on day 2 and 3 followed by 7 days of washout period then treated with ritonavir 100 mg, po for 10 days followed by 200 mg, po of drug coadministered with 100 mg, po ritonavir till day 30; format: ADME, organism-based; set-up: dose 400 mg, route oral; details: in vivo; how it was run: as §3
Homo sapiens [24] = experiment: Toxicity in human assessed as mortality at 400 mg, po bid on day 1 and 200 mg, po bid on day 2 and 3 followed by 7 days of washout period then treated with ritonavir 100 mg, po for 10 days followed by 200 mg, po of drug coadministered with ritonavir 100 mg, po till day 30; format: organism-based; details: in vivo; how it was run: as §2
[25] = AUC (0 to 12 hrs) in human at 400 mg, po bid on day 1 and 200 mg, po bid on day 2 and 3 followed by 7 days of washout period then treated with ritonavir 400 mg, po for 10 days followed by 200 mg, po of drug coadministered with 400 mg, po ritonavir till day 30; format: ADME, organism-based; set-up: time < 12 hr, dose 400 mg, route oral; details: plasma; how it was run: as §3
Homo sapiens [26] = experiment: Toxicity in human assessed as serious adverse events at 400 mg, po bid on day 1 and 200 mg, po bid on day 2 and 3 followed by 7 days of washout period then treated with ritonavir 400 mg, po for 10 days followed by 200 mg, po of drug coadministered with ritonavir 400 mg, po till day 30; format: organism-based; details: in vivo; how it was run: as §2
[27] = Cmax in human at 400 mg, po bid on day 1 and 200 mg, po bid on day 2 and 3 followed by 7 days of washout period then treated with ritonavir 400 mg, po for 10 days followed by 200 mg, po of drug coadministered with 400 mg, po ritonavir till day 30; format: ADME, organism-based; set-up: dose 400 mg, route oral; details: in vivo; how it was run: as §3
Homo sapiens [28] = experiment: Decrease in Cmax of ritonavir in human at 400 mg, po bid on day 1 and 200 mg, po bid on day 2 and 3 followed by 7 days of washout period then treated with ritonavir 100 mg, po for 10 days followed by 200 mg, po of drug coadministered with ritonavir 100 mg, po till day 30; format: ADME, organism-based; details: in vivo
[29] = Tmax in human at 400 mg, po bid on day 1 and 200 mg, po bid on day 2 and 3 measured after 3 days; format: ADME, organism-based; details: in vivo; how it was run: as §3
Homo sapiens [30] = experiment: Toxicity in human assessed as serious adverse events at 400 mg, po bid on day 1 and 200 mg, po bid on day 2 and 3 followed by 7 days of washout period then treated with ritonavir 100 mg, po for 10 days followed by 200 mg, po of drug coadministered with ritonavir 100 mg, po till day 30; format: organism-based; details: in vivo; how it was run: as §2
Homo sapiens [31] = experiment: Toxicity in human assessed as mortality at 400 mg, po bid on day 1 and 200 mg, po bid on day 2 and 3 measured after 3 days; format: organism-based; details: in vivo, 72 h; how it was run: as §2
[32] = Cmax in human at 400 mg, po bid on day 1 and 200 mg, po bid on day 2 and 3 measured after 3 days; format: ADME, organism-based; set-up: dose 400 mg, route oral; details: in vivo; how it was run: as §3
Homo sapiens [33] = experiment: Toxicity in human assessed as serious adverse events at 400 mg, po bid on day 1 and 200 mg, po bid on day 2 and 3 measured after 3 days; format: organism-based; details: in vivo, 72 h; how it was run: as §2
[34] = Tmax in human at 400 mg, po bid on day 1 and 200 mg, po bid on day 2 and 3 followed by 7 days of washout period then treated with ritonavir 400 mg, po for 10 days followed by 200 mg, po of drug coadministered with 400 mg, po ritonavir till day 30; format: ADME, organism-based; details: in vivo; how it was run: as §3

CC(C)c1nc(CN(C)C(=O)N[C@H](C(=O)N[C@@H](Cc2ccccc2)C[C@H](O)[C@H](Cc2ccccc2)NC(=O)OCc2cncs2)C(C)C)cs1 [RITONAVIR]
Tmax [1]: 1 h
AUC at 12 h [2]: 7810 ng·h/mL
Tmax [3]: 1 h
AUC at 12 h [4]: 65300 ng·h/mL
AUC at 12 h [5]: 6430 ng·h/mL
Tmax [6]: 1 h
AUC at 12 h [7]: 65900 ng·h/mL
AUC at 12 h [8]: 68000 ng·h/mL
Cmax [9]: 10700 ng/mL
AUC at 12 h [10]: 58400 ng·h/mL
Tmax [11]: 1 h
Cmax [12]: 1410 ng/mL
Cmax [13]: 10500 ng/mL
Tmax [14]: 3 h
Cmax [15]: 992 ng/mL
Cmax [16]: 10400 ng/mL
Tmax [17]: 1.5 h
Cmax [18]: 10200 ng/mL

C[C@@H](c1ncncc1F)[C@](O)(Cn1cncn1)c1ccc(F)cc1F [VORICONAZOLE]
Activity (Homo sapiens [19]): Non-toxic
AUC at 12 h [20]: 26500 ng·h/mL
Tmax [21]: 1.5 h
AUC at 12 h [22]: 19500 ng·h/mL
Cmax [23]: 2810 ng/mL
Activity (Homo sapiens [24]): Non-toxic
AUC at 12 h [25]: 4250 ng·h/mL
Activity (Homo sapiens [26]): Non-toxic
Cmax [27]: 1220 ng/mL
Activity (Homo sapiens [28]): Non-toxic
Tmax [29]: 1.5 h
Activity (Homo sapiens [30]): Non-toxic
Activity (Homo sapiens [31]): Non-toxic
Cmax [32]: 3360 ng/mL
Activity (Homo sapiens [33]): Non-toxic
Tmax [34]: 1 h
